Here are results for one compound from ChEMBL document CHEMBL5661979, “Pharmacological inhibition of BMK1 suppresses tumor growth through promyelocytic leukemia protein” (Cancer Cell, 2010).

Data set [1] has as its target Serine/threonine-protein kinase 16 (Homo sapiens, UniProt O75716). Kind of data set: Inhibition of MPSK1 in human HeLa cells lysate at 50 uM pre incubated for 15 mins followed by ATP acyl phosphate probe addition and measured after 10 mins by LC-MS/MS analysis relative to control. The class given is subcellular. The settings on record: time 25.0 min.
The target in data set [2] is Phosphatidylinositol 5-phosphate 4-kinase type-2 gamma (Homo sapiens, UniProt Q8TBX8). Description: Inhibition of PIP5K2C in human HeLa cells lysate pre incubated for 15 mins followed by ATP acyl phosphate probe addition and measured after 10 mins by LC-MS/MS analysis. Type of data set: subcellular.
In data set [3] the target is Interferon-induced, double-stranded RNA-activated protein kinase (Homo sapiens, UniProt P19525). Kind of data set: Inhibition of PKR in human HeLa cells lysate at 2 uM pre incubated for 15 mins followed by ATP acyl phosphate probe addition and measured after 10 mins by LC-MS/MS analysis relative to control. The following applies: time 25.0 min. The class given is subcellular.
Sequence of Interferon-induced, double-stranded RNA-activated protein kinase (P19525 whole entry): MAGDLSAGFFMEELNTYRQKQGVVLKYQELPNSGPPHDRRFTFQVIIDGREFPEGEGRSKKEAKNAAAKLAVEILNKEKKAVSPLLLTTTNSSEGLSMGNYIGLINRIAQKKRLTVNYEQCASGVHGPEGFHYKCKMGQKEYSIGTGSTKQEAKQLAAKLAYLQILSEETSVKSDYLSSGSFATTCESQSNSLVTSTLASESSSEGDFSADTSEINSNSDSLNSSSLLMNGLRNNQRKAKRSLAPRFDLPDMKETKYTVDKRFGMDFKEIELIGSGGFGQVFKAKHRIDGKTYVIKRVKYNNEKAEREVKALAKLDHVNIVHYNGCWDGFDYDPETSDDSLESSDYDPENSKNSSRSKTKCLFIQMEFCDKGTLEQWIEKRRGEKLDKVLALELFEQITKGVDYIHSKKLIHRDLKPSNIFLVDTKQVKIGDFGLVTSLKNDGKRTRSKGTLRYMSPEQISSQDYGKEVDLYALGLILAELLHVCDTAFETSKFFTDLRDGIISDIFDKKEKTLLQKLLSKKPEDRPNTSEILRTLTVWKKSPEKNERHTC

Data set [4] has as its target STE20-like serine/threonine-protein kinase (Homo sapiens, UniProt Q9H2G2). Description: Inhibition of SLK in human HeLa cells lysate at 2 uM pre incubated for 15 mins followed by ATP acyl phosphate probe addition and measured after 10 mins by LC-MS/MS analysis relative to control. Type of data set: subcellular. The following applies: time 25.0 min.
Data set [5] addresses T1, Dual specificity mitogen-activated protein kinase kinase 5 (Homo sapiens) (UniProt Q13163).
T1 sequence (whole entry): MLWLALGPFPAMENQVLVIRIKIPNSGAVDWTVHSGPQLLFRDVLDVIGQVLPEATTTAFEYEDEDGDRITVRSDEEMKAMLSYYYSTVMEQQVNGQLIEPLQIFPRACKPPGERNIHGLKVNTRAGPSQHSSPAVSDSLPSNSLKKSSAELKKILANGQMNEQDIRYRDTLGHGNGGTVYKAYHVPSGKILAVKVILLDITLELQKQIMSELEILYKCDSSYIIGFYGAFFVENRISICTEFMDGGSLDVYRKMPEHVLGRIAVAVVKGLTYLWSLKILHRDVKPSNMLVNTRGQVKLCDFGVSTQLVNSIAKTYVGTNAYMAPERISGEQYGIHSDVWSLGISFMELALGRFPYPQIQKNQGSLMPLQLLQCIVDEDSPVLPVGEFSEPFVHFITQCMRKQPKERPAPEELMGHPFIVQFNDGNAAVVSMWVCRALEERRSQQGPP
Kind of data set: Inhibition of MAP2K5 in human HeLa cells lysate upto 50 uM pre incubated for 15 mins followed by ADP acyl phosphate probe addition and measured after 10 mins by LC-MS/MS analysis. Type of data set: subcellular. The following applies: time 25.0 min.

Data set [6] concerns the target T2, Calcium/calmodulin-dependent protein kinase type II subunit delta (Homo sapiens, UniProt Q13557). Kind of data set: Inhibition of CAMK2d in human HeLa cells lysate pre incubated for 15 mins followed by ADP acyl phosphate probe addition and measured after 10 mins by LC-MS/MS analysis. Type of data set: subcellular. The procedure, abridged: (§1)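 KiNativ-type profiling in HeLa lysate (5 mg/mL total protein). Lysate preincubated 15 min with inhibitor at 50, 10, 2, 0.8 or 0 μM, then ATP or ADP acylphosphate probe added (5 μM final) for 10 min. Reaction stopped with urea and analysed by targeted MS, using up to four fragment ions per kinase peptide-probe conjugate. % inhibition calculated against untreated lysate. Duplicate reactions.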

The target of data set [7] is T3, Serine/threonine-protein kinase 3/4 (Homo sapiens) (UniProt Q13043+Q13188). Kind of data set: Inhibition of MST1/2 in human HeLa cells lysate at 2 uM pre incubated for 15 mins followed by ATP acyl phosphate probe addition and measured after 10 mins by LC-MS/MS analysis relative to control. Type of data set: subcellular. The settings on record: time 25.0 min.
T3 sequence (Q13043 whole entry, looked up): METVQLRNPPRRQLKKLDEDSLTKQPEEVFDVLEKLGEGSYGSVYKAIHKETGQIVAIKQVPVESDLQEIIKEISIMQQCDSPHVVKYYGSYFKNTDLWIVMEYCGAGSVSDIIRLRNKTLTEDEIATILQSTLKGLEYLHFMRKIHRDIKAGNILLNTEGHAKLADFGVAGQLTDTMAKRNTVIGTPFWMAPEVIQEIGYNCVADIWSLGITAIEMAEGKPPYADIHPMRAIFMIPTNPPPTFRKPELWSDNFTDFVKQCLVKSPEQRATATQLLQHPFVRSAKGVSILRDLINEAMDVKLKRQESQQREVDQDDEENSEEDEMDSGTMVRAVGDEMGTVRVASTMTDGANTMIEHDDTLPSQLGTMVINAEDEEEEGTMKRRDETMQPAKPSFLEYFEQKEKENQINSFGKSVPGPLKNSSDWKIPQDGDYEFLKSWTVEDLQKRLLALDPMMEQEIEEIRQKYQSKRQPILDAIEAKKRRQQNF
T3 sequence (Q13188 whole entry, looked up): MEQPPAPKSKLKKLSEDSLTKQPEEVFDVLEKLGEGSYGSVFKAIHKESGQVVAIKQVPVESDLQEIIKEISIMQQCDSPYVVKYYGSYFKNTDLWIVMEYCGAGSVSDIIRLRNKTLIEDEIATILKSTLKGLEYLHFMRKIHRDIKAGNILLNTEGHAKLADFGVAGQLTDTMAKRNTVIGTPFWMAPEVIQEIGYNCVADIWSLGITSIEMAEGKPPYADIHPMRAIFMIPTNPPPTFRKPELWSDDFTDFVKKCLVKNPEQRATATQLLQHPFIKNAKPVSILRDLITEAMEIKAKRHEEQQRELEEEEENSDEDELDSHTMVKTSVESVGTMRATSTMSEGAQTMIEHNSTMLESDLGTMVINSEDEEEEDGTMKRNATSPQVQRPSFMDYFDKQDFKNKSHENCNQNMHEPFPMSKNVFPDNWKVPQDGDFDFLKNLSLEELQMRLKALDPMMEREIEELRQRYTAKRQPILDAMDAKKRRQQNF
Data set [8] can be described thus: MRT in Sprague-Dawley rat at 2 mg/kg, po measured up to 8 hrs by LC-MS/MS analysis. Type of data set: ADME, organism-based. The settings on record: in vivo.
Data set [9] concerns the target T3, Serine/threonine-protein kinase 3/4 (Homo sapiens). Description: Inhibition of MST1/2 in human HeLa cells lysate at 2 uM pre incubated for 15 mins followed by ADP acyl phosphate probe addition and measured after 10 mins by LC-MS/MS analysis relative to control. The class given is subcellular. The settings on record: time 25.0 min.
The next data set concerns Lewis lung carcinoma. Kind of data set: Antitumor activity against mouse LL2 cells allografted in C57Bl/6 mouse assessed as reduction tumor growth at 50 mg/kg, ip administered for 17 days. The class given is functional, organism-based. The settings on record: time 17.0 day. The procedure, abridged:
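LL/2 cells (1×10^6, in DMEM) were injected s.c. into the right flank of 6-week-old C57Bl/6 mice on day 0. Dosing was 50 mg/kg i.p. twice daily, starting on day 1, 7 or 10 and continuing to day 17; controls received carrier. 6 mice per treated group. Tumors were measured every 2–3 days.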

Data set [10] has as its target T2, Calcium/calmodulin-dependent protein kinase type II subunit delta. Description: Inhibition of CAMK2d in human HeLa cells lysate pre incubated for 15 mins followed by ATP acyl phosphate probe addition and measured after 10 mins by LC-MS/MS analysis. The class given is subcellular. The gist of the method:
as §1

In data set [11] the target is Serine/threonine-protein kinase Nek8 (Homo sapiens) (UniProt Q86SG6). Description: Inhibition of NEK8 in human HeLa cells lysate at 10 uM pre incubated for 15 mins followed by ADP acyl phosphate probe addition and measured after 10 mins by LC-MS/MS analysis relative to control. Type of data set: subcellular. The following applies: time 25.0 min.
For data set [12], the target named is Cyclin-dependent kinase 1 (Homo sapiens, UniProt P06493). Kind of data set: Inhibition of CDC2 in human HeLa cells lysate pre incubated for 15 mins followed by ADP acyl phosphate probe addition and measured after 10 mins by LC-MS/MS analysis. The class given is subcellular. The procedure, abridged:
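KiNativ profiling in HeLa lysate (5 mg/mL total protein). Lysate incubated 15 min with inhibitor at 50, 10, 2, 0.8 or 0 μM. ATP or ADP acylphosphate probe then added (5 μM final) and reacted 10 min. Reaction stopped with urea and analysed by targeted MS, using up to four fragment ions per kinase peptide-probe conjugate. % inhibition taken against untreated lysate. Run in duplicate.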

Data set [13] concerns the target Phosphatidylinositol 3-kinase catalytic subunit type 3 (Homo sapiens, UniProt Q8NEB9). Description: Inhibition of PIK3C3 in human HeLa cells lysate at 10 uM pre incubated for 15 mins followed by ATP acyl phosphate probe addition and measured after 10 mins by LC-MS/MS analysis relative to control. The settings on record: time 25.0 min. Type of data set: subcellular.

Data set [14] addresses Proto-oncogene tyrosine-protein kinase ROS (Homo sapiens) (UniProt P08922). Kind of data set: Inhibition of ROS1 (unknown origin) assessed as remaining activity at 10 uM by ATP-competition binding assay relative to control.
The target of data set [15] is T4, Phosphorylase b kinase gamma catalytic chain, liver/testis isoform (Homo sapiens) (UniProt P15735).
T4 sequence (whole entry): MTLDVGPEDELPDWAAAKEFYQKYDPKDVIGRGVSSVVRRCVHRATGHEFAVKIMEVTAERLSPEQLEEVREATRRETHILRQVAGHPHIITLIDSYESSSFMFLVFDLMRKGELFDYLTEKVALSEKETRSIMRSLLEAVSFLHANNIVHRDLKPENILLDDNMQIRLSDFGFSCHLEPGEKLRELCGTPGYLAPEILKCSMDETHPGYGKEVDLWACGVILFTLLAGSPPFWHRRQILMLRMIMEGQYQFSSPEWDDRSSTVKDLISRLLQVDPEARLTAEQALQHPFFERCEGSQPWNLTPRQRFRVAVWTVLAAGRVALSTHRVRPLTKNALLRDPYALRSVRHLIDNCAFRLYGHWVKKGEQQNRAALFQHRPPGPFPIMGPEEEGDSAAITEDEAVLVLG
Description: Inhibition of PHKG2 in human HeLa cells lysate at 2 uM pre incubated for 15 mins followed by ADP acyl phosphate probe addition and measured after 10 mins by LC-MS/MS analysis relative to control. Type of data set: subcellular. The settings on record: time 25.0 min.

The source made the active and inactive calls. The calls are words filed in the database; no cut-off is given here.

T2 sequence (Q13557 whole entry, the tested form may be a part): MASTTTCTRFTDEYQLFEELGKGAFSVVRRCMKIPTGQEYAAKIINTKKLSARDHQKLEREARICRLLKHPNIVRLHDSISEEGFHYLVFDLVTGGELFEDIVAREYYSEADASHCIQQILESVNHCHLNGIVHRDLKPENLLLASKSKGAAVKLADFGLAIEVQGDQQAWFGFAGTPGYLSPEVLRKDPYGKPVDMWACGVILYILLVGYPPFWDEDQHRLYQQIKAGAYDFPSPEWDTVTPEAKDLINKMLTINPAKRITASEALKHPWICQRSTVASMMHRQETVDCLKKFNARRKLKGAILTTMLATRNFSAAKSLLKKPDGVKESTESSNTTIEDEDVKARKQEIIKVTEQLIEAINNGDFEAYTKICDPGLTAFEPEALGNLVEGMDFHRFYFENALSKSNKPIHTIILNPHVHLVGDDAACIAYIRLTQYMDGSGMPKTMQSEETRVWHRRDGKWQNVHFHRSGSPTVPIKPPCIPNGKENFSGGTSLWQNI
Sequence of Cyclin-dependent kinase 1 (P06493 whole entry, the tested form may be a part): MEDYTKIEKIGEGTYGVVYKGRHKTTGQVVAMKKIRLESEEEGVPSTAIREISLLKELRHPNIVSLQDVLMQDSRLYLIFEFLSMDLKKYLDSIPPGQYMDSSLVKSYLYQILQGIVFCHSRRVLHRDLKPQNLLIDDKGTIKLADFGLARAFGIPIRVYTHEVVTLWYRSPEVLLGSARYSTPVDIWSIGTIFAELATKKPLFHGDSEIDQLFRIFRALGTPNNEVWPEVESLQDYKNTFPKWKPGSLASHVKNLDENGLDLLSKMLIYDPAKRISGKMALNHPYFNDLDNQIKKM
Sequence of Proto-oncogene tyrosine-protein kinase ROS (Homo sapiens) (P08922 whole entry, canonical isoform): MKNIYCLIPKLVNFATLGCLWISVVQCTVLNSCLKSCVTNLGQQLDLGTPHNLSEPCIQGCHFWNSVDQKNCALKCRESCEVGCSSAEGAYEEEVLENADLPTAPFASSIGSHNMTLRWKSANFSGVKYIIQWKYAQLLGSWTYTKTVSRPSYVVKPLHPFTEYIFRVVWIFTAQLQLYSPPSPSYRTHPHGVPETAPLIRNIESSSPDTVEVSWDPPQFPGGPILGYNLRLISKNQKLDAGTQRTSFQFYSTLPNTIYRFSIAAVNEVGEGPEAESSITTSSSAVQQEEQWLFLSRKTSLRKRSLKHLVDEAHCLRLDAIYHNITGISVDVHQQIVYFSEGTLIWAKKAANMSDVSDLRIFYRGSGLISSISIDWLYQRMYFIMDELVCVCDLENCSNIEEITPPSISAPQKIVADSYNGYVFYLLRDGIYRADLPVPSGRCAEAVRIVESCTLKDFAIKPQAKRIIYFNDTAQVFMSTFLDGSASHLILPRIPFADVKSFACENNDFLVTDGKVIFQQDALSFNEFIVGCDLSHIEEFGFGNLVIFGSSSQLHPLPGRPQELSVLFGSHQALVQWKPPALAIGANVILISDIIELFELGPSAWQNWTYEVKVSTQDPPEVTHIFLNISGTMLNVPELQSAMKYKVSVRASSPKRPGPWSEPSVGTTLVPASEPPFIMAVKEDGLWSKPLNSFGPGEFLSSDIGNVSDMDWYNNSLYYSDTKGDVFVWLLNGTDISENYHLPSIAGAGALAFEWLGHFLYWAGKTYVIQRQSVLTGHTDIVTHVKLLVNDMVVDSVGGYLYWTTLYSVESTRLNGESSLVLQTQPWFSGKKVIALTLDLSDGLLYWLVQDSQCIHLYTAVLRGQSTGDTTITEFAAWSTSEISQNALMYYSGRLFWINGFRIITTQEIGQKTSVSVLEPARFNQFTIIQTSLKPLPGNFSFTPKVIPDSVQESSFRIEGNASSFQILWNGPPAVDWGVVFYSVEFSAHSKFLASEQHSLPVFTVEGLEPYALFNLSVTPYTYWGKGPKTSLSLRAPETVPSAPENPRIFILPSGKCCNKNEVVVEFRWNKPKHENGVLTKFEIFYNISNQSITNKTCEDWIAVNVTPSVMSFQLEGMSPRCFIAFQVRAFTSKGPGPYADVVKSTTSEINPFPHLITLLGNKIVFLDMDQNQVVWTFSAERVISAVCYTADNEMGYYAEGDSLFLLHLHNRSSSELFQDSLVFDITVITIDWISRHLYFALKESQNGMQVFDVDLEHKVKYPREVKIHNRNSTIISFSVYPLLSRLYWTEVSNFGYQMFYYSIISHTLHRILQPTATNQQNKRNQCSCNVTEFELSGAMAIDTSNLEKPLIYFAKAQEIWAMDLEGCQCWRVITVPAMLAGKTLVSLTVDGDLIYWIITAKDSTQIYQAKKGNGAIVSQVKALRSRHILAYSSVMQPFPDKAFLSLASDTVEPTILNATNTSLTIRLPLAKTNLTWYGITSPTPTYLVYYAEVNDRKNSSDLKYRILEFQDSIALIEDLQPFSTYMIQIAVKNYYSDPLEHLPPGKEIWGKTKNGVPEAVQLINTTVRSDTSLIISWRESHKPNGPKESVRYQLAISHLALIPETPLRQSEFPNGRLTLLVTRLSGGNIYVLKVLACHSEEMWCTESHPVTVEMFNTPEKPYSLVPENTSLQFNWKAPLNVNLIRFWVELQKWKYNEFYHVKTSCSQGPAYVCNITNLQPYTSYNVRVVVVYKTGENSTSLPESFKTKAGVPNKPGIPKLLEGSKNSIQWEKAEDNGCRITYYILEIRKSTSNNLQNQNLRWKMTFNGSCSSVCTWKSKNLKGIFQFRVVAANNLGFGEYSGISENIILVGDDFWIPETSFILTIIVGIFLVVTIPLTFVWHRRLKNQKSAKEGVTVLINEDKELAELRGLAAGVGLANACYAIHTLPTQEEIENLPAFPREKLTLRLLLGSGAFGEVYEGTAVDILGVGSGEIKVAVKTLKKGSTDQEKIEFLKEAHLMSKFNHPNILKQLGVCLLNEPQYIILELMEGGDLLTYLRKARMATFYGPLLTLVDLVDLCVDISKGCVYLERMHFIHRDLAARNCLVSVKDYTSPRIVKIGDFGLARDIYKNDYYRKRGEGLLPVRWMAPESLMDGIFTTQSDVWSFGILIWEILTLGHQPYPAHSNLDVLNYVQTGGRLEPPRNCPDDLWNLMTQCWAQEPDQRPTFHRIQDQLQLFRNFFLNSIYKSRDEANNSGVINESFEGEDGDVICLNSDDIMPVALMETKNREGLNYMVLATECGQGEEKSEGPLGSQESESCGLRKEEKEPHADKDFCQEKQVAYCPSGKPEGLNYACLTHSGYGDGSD
Sequence of Serine/threonine-protein kinase 16 (O75716 whole entry): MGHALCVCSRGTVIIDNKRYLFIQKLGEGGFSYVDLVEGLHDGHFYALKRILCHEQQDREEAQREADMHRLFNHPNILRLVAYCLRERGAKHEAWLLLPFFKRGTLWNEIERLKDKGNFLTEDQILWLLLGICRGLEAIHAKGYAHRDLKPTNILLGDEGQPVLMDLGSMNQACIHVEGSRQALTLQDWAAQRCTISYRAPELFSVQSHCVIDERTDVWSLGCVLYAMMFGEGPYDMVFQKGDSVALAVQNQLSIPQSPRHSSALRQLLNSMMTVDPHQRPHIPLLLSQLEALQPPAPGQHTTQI

By inhibition is commonly meant the change of the read-out against control, counted positive when it falls. As usually defined, the IC50 is the concentration at which inhibition is half-maximal. Broadly, the MRT is a mean duration of stay, worked out from the concentration-time curve. As to `CCOc1cc(N2CCC(O)CC2)ccc1Nc1ncc2c(n1)N(C)c1ccccc1C(=O)N2C`, the inhibition in data set [1] is -8.9%; in [3] it was -2.6%; in [4], -6.5%; in data set [7], -9%; in data set [9], -1.2%; in data set [11], -0.8%. The inhibition in [13] was -4.3%; in data set [15], 3.4%. Moreover, the IC50 in data set [2], in data set [6], in data set [10] and in data set [12] was greater than 50 µM throughout. The inhibition entry in data set [5] was “inactive”. This compound yielded an MRT in data set [8] of 4.8 h. In the data set on Lewis lung carcinoma, the outcome was Active. In addition, the Activity in [14] worked out at 15%.
